Legend:
A673 = test: Anticancer activity against human A673 cells assessed as cell doubling measured for 72 hrs by DAPI staining based analysis; type: functional
NCI-H157 = test: Anticancer activity against human NCI-H157 cells assessed as cell doubling measured for 72 hrs by DAPI staining based analysis; type: functional
SNB-19 [1] = test: Anticancer activity against human SNB-19 cells assessed as cell growth inhibition measured after 72 hrs by DAPI staining based analysis; type: functional
[2] = test system: KATO III stomach cancer cell line; test: Anticancer activity against human KATO III stomach cancer cell line cells assessed as cell growth inhibition measured after 72 hrs by DAPI staining based analysis; type: functional
MC-CAR = test: Anticancer activity against human MC-CAR cells assessed as cell growth inhibition measured after 72 hrs by DAPI staining based analysis; type: functional
H4 = test: Anticancer activity against human H4 cells assessed as cell doubling measured for 72 hrs by DAPI staining based analysis; type: functional
NCI-H2122 = test: Anticancer activity against human NCI-H2122 cells assessed as cell doubling measured for 72 hrs by DAPI staining based analysis; type: functional
NCI-H358 = test: Anticancer activity against human NCI-H358 cells assessed as cell growth inhibition measured after 72 hrs by DAPI staining based analysis; type: functional
A549 = test: Antitumor activity against human A549 cells in xenograft model assessed as tumor growth delay at 125 mg/kg relative to control; type: functional
SW480 = test: Anticancer activity against human SW480 cells assessed as cell growth inhibition measured after 72 hrs by DAPI staining based analysis; type: functional
[3] = Anticancer activity against human SKO-007 cells assessed as cell doubling measured for 72 hrs by DAPI staining based analysis; type: functional
HepG2 = test: Anticancer activity against human HepG2 cells assessed as cell doubling measured for 72 hrs by DAPI staining based analysis; type: functional
ST486 = test: Anticancer activity against human ST486 cells assessed as cell doubling measured for 72 hrs by DAPI staining based analysis; type: functional
SK-N-FI = test: Anticancer activity against human SK-N-FI cells assessed as cell growth inhibition measured after 72 hrs by DAPI staining based analysis; type: functional
SCC-25 = test: Anticancer activity against human SCC-25 cells assessed as cell growth inhibition measured after 72 hrs by DAPI staining based analysis; type: functional
[4] = Anticancer activity against human C32TG cells assessed as cell doubling measured for 72 hrs by DAPI staining based analysis; type: functional
Y79 = test: Anticancer activity against human Y79 cells assessed as cell doubling measured for 72 hrs by DAPI staining based analysis; type: functional
MCF7 = test: Anticancer activity against human MCF7 cells assessed as cell growth inhibition measured after 72 hrs by DAPI staining based analysis; type: functional
LOX IMVI = test: Anticancer activity against human LOX IMVI cells assessed as cell growth inhibition measured after 72 hrs by DAPI staining based analysis; type: functional
RPMI-2650 = test: Anticancer activity against human RPMI-2650 cells assessed as cell growth inhibition measured after 72 hrs by DAPI staining based analysis; type: functional
SNB-19 [5] = test: Anticancer activity against human SNB-19 cells assessed as cell doubling measured for 72 hrs by DAPI staining based analysis; type: functional
NCI-H661 = test: Anticancer activity against human NCI-H661 cells assessed as cell growth inhibition measured after 72 hrs by DAPI staining based analysis; type: functional
FaDu = test: Anticancer activity against human FaDu cells assessed as cell growth inhibition measured after 72 hrs by DAPI staining based analysis; type: functional
Summary of the method: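 Cells seeded, DAPI-stained DNA content of fixed cells read by imaging 24 h after seeding (T0), and again after a further 72 h exposure to a range of drug concentrations (T72). T72 values were normalized to T0. Curve fits gave the concentration producing 50% growth inhibition relative to T0 and Ymax (GI50).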

SW1463 = test: Anticancer activity against human SW1463 cells assessed as cell doubling measured for 72 hrs by DAPI staining based analysis; type: functional
RD = test: Anticancer activity against human RD cells assessed as cell doubling measured for 72 hrs by DAPI staining based analysis; type: functional
[6] = Anticancer activity against human RDES cells assessed as cell doubling measured for 72 hrs by DAPI staining based analysis; type: functional, RD-ES
MOLT-16 = test: Anticancer activity against human MOLT-16 cells assessed as cell doubling measured for 72 hrs by DAPI staining based analysis; type: functional
Centromere protein E = Centromere protein E (Canis lupus familiaris, UniProt A0A8P0P634); test: Binding affinity to wild-type dog CENP-E assessed as inhibition constant
Chain of Centromere protein E (A0A8P0P634 whole entry): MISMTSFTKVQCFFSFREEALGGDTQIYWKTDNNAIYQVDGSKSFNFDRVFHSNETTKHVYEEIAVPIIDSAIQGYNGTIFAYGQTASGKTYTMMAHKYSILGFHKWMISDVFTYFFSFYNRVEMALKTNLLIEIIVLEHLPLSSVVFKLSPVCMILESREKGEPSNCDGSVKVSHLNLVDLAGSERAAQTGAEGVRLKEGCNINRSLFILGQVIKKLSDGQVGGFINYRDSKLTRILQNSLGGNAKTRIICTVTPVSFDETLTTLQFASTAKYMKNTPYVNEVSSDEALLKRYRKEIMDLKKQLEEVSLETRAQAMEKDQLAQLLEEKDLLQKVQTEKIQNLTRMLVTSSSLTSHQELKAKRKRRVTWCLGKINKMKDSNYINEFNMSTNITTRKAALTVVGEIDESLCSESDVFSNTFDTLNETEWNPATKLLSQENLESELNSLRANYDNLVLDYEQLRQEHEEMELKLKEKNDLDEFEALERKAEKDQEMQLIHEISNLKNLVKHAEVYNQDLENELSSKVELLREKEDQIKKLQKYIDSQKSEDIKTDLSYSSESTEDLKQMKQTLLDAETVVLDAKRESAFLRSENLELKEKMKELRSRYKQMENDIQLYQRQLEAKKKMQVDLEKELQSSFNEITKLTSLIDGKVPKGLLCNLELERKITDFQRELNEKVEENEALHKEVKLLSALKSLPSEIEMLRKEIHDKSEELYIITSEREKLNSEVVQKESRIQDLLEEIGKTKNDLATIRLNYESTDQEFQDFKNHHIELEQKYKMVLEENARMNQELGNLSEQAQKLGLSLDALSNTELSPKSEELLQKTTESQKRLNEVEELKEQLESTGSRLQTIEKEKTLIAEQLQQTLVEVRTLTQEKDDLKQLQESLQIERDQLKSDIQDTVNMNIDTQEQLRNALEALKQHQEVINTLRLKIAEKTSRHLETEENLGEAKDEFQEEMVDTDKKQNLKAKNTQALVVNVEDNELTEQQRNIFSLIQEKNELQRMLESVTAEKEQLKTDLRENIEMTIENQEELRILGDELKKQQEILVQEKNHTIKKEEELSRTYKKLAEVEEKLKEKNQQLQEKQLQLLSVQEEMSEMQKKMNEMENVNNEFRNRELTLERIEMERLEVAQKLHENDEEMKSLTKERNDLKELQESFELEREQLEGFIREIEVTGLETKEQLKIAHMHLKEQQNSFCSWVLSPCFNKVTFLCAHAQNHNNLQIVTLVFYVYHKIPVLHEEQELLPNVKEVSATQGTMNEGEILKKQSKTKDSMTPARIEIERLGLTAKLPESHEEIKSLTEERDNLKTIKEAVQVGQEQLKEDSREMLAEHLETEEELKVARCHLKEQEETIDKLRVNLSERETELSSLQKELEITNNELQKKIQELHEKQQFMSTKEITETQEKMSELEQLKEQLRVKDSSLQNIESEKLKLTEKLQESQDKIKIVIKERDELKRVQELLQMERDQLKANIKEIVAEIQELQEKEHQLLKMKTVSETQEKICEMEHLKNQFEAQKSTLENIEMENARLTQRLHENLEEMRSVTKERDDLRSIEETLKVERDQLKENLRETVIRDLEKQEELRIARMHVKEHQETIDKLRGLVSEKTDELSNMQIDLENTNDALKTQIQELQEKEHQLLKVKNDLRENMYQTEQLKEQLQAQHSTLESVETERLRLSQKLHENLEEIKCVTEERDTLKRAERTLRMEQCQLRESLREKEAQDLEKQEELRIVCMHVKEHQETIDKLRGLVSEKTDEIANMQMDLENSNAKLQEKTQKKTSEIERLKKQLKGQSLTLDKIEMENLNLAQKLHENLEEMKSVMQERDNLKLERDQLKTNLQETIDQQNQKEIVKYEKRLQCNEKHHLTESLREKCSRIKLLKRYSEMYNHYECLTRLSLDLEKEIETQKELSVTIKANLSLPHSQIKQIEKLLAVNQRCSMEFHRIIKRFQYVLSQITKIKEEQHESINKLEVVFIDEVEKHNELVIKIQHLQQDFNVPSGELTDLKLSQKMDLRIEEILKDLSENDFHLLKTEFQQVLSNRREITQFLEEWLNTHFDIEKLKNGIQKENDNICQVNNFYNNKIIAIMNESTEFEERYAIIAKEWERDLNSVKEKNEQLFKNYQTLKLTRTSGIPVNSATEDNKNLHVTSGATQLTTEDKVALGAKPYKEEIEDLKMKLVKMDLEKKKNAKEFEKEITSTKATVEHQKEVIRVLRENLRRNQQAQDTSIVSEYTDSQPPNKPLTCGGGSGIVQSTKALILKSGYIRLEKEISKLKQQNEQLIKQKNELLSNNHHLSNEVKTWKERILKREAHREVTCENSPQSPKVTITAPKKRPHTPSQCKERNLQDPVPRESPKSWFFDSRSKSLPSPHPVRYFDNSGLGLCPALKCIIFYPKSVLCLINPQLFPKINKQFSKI

5637 = test: Anticancer activity against human 5637 cells assessed as cell growth inhibition measured after 72 hrs by DAPI staining based analysis; type: functional
Summary of the method: (§1)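 Cells were seeded and, after 24 h, DNA content was read as T0. Cells were then exposed to varying drug concentrations for a further 72 h (T72). Fixed cells were DAPI-stained and DNA content measured by automated imaging. T72 values were normalized to T0. GI50 is the concentration giving 50% growth inhibition between T0 and Ymax, obtained by curve fitting.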

HN5 = test: Anticancer activity against human HN5 cells assessed as cell doubling measured for 72 hrs by DAPI staining based analysis; type: functional
U-251 = test: Anticancer activity against human U-251 cells assessed as cell growth inhibition measured after 72 hrs by DAPI staining based analysis; type: functional
RXF 393 = test: Anticancer activity against human RXF 393 cells assessed as cell growth inhibition measured after 72 hrs by DAPI staining based analysis; type: functional
NCI-H2052 = test: Anticancer activity against human NCI-H2052 cells assessed as cell growth inhibition measured after 72 hrs by DAPI staining based analysis; type: functional
JEG-3 [7] = test: Anticancer activity against human JEG-3 cells assessed as cell doubling measured for 72 hrs by DAPI staining based analysis; type: functional
NCI-H23 = test: Anticancer activity against human NCI-H23 cells assessed as cell doubling measured for 72 hrs by DAPI staining based analysis; type: functional
MCF-10A = test: Anticancer activity against human MCF-10A cells assessed as cell growth inhibition measured after 72 hrs by DAPI staining based analysis; type: functional
[8] = Anticancer activity against human C32TG cells assessed as cell growth inhibition measured after 72 hrs by DAPI staining based analysis; type: functional
Summary of the method: (§2)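 Cells were seeded, and DNA content at 24 h after seeding (T0) was read by imaging of fixed, DAPI-stained cells. Cells were then exposed to a range of drug concentrations for a further 72 h (T72) and DNA content was read again. T72 values were normalized to T0, and GI50 was taken from curve fits as the concentration giving 50% growth inhibition relative to T0 and Ymax.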

MDA-MB-231 = test: Anticancer activity against human MDA-MB-231 cells assessed as cell growth inhibition measured after 72 hrs by DAPI staining based analysis; type: functional
JEG-3 [9] = test: Anticancer activity against human JEG-3 cells assessed as cell growth inhibition measured after 72 hrs by DAPI staining based analysis; type: functional
C3A = test: Anticancer activity against human C3A cells assessed as cell growth inhibition measured after 72 hrs by DAPI staining based analysis; type: functional; summary of the method: as §2
[10] = Anticancer activity against human BC-2 cells assessed as cell growth inhibition measured after 72 hrs by DAPI staining based analysis; type: functional; summary of the method: as §1

GI50 [2]: 79 nM
GI50 (NCI-H358): 18 nM
GI50 (SW480): 33 nM
GI50 (SK-N-FI): 120 nM
GI50 (MCF7): 29 nM
GI50 (NCI-H661): 22 nM
Ki (Centromere protein E): 1.6 nM
GI50 (U-251): 26 nM
GI50 (NCI-H2052): 44 nM
GI50 (MDA-MB-231): 5020 nM
Compound: CC(C)Oc1ccc(C(=O)N[C@H](CNC(=O)CN(C)C)Cc2ccc(-c3cn4cccc([C@H](C)O)c4n3)cc2)cc1Cl [GSK-923295A]
Activity (A673): 2
Activity (NCI-H157): 2.6
GI50 (SNB-19 [1]): 28 nM
GI50 (MC-CAR): 86 nM
Activity (H4): 2.64
Activity (NCI-H2122): 2.82
Activity (A549): 73%
Activity [3]: 1.01
Activity (HepG2): 2.45
Activity (ST486): 2.46
GI50 (SCC-25): 23 nM
Activity [4]: 1.21
Activity (Y79): 4.11
GI50 (LOX IMVI): 25 nM
GI50 (RPMI-2650): 36 nM
Activity (SNB-19 [5]): 2.56
GI50 (FaDu): 32 nM
Activity (SW1463): 1.22
Activity (RD): 2.56
Activity [6]: 1.32
Activity (MOLT-16): 4.23
GI50 5637: 23 nM
Activity (HN5): 3.38
GI50 (RXF 393): 32 nM
Activity (JEG-3 [7]): 2.9
Activity (NCI-H23): 2.04
GI50 (MCF-10A): 16 nM
GI50 [8]: 28 nM
GI50 (JEG-3 [9]): 25 nM
GI50 (C3A): 54 nM
GI50 [10]: 45 nM

From ChEMBL document CHEMBL5705890, “Antitumor activity of an allosteric inhibitor of centromere-associated protein-E” (Proc Natl Acad Sci U S A, 2010)
